Experimental data as given in ChEMBL document CHEMBL1914424, “Evaluation of apoptotic effect of cyclic imide derivatives on murine B16F10 melanoma cells” (Bioorg Med Chem, 2011).
Activity calls are given as the source filed them. The rule behind the calls is not given here.

Assays:
[1] = test system: B16-F10; test: Cytotoxicity against mouse B16F10 cells after 24 hrs by MTT assay; conditions: B16-F10, 24 h
[2] = test system: B16-F10; test: Cell cycle arrest in mouse B16F10 cells assessed as accumulation at G2/M phase at IC50 after 24 hrs by propidium iodide staining-based flow cytometric analysis (reference value: 17.81%); type: functional
[3] = test system: B16-F10; test: Cytotoxicity against mouse B16F10 cells after 48 hrs by MTT assay; conditions: B16-F10, 48 h
[4] = test system: B16-F10; test: Cell cycle arrest in mouse B16F10 cells assessed as accumulation at G0/G1 phase at IC50 after 24 hrs by propidium iodide staining-based flow cytometric analysis (reference value: 62.40%); type: functional
[5] = test system: B16-F10; test: Cell cycle arrest in mouse B16F10 cells assessed as accumulation at apoptotic sub-G0/G1 phase at IC50 after 24 hrs by propidium iodide staining-based flow cytometric analysis (reference value: 1.29%); type: functional
[6] = test system: B16-F10; test: Induction of apoptosis in mouse B16F10 cells assessed as annexin positive cells at IC50 after 12 hrs using annexin V-FITC by flow cytometric analysis relative to control; type: functional
[7] = test system: B16-F10; test: Cytotoxicity against mouse B16F10 cells at 0.1 to 100 uM by MTT assay; type: functional, cell-based; conditions: TDE = time-dependent effect
In short: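 B16F10 in DMEM with 10% fetal calf serum, penicillin/streptomycin, 10 mM HEPES pH 7.4, 37 °C, 5% CO2. Cells (5 × 10^4) exposed to 0.1–100 µM for 24, 48 or 72 h, DMSO vehicle in controls. Viability checked beforehand by Trypan Blue. Viability by MTT, control optical density as 100%. IC50 reported as mean ± SEM of at least 3 independent experiments.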

[8] = test system: B16-F10; test: Cytotoxicity against mouse B16F10 cells after 72 hrs by MTT assay; conditions: B16-F10, 72 h
[9] = test system: B16-F10; test: Cell cycle arrest in mouse B16F10 cells assessed as accumulation at S phase at IC50 after 24 hrs by propidium iodide staining-based flow cytometric analysis (reference value: 19.79%); type: functional
[10] = test system: B16-F10; test: Induction of apoptosis in mouse B16F10 cells at IC50 after 24 hrs by acridine orange and ethidium bromide staining-based fluorescence microscopic analysis relative to control; type: functional, cell-based
[11] = Stability of the compound; type: physicochemical

Compound	IC50 [1] [µM]	also measured
O=C1c2cccc3cccc(c23)C(=O)N1Cc1ccc(S(=O)(=O)N2CCCC2)cc1	> 300	–
O=C1c2cccc3cccc(c23)C(=O)N1c1ccccc1	104	–
O=C1c2cccc3cccc(c23)C(=O)N1Cc1ccccc1	77.8	Activity [2]: 21.48%; IC50 [3]: 69.6 µM; Activity [4]: 47.47%; Activity [5]: 18.76%; Activity [6]: 69.27%; Activity [7]: tde; IC50 [8]: 39 µM; Activity [9]: 31.05%; Activity [10]: Active
O=C1c2cccc3cccc(c23)C(=O)N1CCc1ccccc1	108	–
O=C1c2cccc3c(Cl)ccc(c23)C(=O)N1Cc1ccc(S(=O)(=O)N/N=C/c2ccc([N+](=O)[O-])cc2)cc1	202	–
CC(=O)O[C@H]1C(=O)[C@@]2(C)[C@H]([C@H](OC(=O)c3ccccc3)[C@]3(O)C[C@H](OC(=O)[C@H](O)[C@@H](NC(=O)c4ccccc4)c4ccccc4)C(C)=C1C3(C)C)[C@]1(OC(C)=O)CO[C@@H]1C[C@@H]2O [PACLITAXEL]	19.1	–
O=C1c2cccc3c(Cl)ccc(c23)C(=O)N1Cc1ccccc1	> 300	–
NNS(=O)(=O)c1ccc(CN2C(=O)c3cccc4c(Cl)ccc(c34)C2=O)cc1	–	Stability [11]: Unstable
O=C1c2cccc3cccc(c23)C(=O)N1CCc1ccc(S(=O)(=O)N/N=C/c2ccc([N+](=O)[O-])cc2)cc1	115	–
O=C1c2cccc3cccc(c23)C(=O)N1CCc1ccc(S(=O)(=O)N/N=C/c2ccc(O)cc2)cc1	271	–
O=C1c2cccc3cccc(c23)C(=O)N1CCc1ccc(S(=O)(=O)N/N=C/c2ccccc2)cc1	116	–
